Bioassay records: PubChem BioAssay, several laboratories
MEKK2 WT-MEK5: raises or lowers MEK5 binding to wildtype human MEKK2 PB1 domain; AID 1531; binding response (% of control), % at 10 µM; bead flow cytometry, Alexa488-MEK5 binding to MEKK2 WT; actives lie on both sides; actives 1.1% (n = 290,000); in the data active = binding response below about 67% or above about 130%
MEKK2mut PB1 HTS: signal of MEK5 binding to mutant human MEKK2 PB1 domain. bead flow cytometry, Alexa488-MEK5 binding to MEKK2 mutant. percent response, % at 10 µM. actives 0.35% (n = 290,000). AID 1530; in the data active = percent response above about 24%, passing the limit was not always enough
Lipid droplet: hepatic lipid droplet formation modulation; AML12 mouse hepatocytes, oleate lipid droplets, BODIPY imaging; inhibition, % at 6.5 µM; actives 0.4% (n = 240,000); AID 1656;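 active = lipid droplet intensity inhibited by at least 50%, with more than 500 cells counted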
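Test system: AML12 hepatocytes (mouse); reagent: oleate loading, 100 µM; dosing: one dose, 6.5 µM compound; incubation: overnight exposure; signal: fluorescence imaging, 20x objective, two fields per well; read-out basis: % inhibition of corrected integrated BODIPY droplet signal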
MEKK3 PB1 HTS: modulators (inhibitors or enhancers) of MEK5 binding to human MEKK3 PB1 domain; bead-based flow cytometry, Alexa488-MEK5 binding to MEKK3; actives lie on both sides; 0 = blocked by unlabeled MEK5, 100 = vehicle; actives 1.4% (n = 290,000); binding response (% of control), % at 10 µM; Q99759;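 active = binding response more than 3 SD above or below the average of its plate-row segment, actives on both sides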;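 note: Alexa488 bead fluorescence after subtracting the streptavidin-only scavenger bead signal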
Target sequence (Q99759 whole entry, looked up, the tested form may be a part): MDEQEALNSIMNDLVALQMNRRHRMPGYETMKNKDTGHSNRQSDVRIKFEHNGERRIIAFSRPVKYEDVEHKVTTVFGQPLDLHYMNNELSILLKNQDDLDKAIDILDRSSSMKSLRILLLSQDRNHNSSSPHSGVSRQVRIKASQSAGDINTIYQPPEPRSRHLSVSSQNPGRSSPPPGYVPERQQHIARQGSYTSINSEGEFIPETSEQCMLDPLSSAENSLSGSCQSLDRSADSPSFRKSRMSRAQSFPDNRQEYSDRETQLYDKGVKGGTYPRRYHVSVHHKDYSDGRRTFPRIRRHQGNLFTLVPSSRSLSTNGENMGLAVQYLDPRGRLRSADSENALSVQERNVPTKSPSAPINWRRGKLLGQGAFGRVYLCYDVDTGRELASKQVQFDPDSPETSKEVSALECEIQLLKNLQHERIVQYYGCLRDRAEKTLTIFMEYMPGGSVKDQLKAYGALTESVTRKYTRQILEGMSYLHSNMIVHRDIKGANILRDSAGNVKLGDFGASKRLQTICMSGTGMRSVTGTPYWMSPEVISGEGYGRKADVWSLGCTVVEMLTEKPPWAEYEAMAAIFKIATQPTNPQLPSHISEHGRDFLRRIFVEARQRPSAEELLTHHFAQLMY
MEKK2wt confirm: raises or lowers MEK5 binding to wildtype human MEKK2, retest. actives 2.4% (n = 5,900). binding response (% of control), % at 10 µM. bead flow cytometry, Alexa488-MEK5 binding to MEKK2 WT; actives lie on both sides. shares compounds with MEKK3 PB1 HTS; in the data active = binding response below about 16% or above about 210%; inactive = in between
MEKK2mut-MEK5: signal of MEK5 binding to mutant human MEKK2, retest; shares compounds with MEKK3 PB1 HTS; bead flow cytometry, Alexa488-MEK5 binding to MEKK2 mutant; percent response, % at 10 µM; actives 2% (n = 5,900); AID 1893; in the data active = percent response mostly above about 71%, no sharp cut-off; inactive = mostly below about 38%;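 note: higher means compound restores mutant binding toward wildtype level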
MEKK3 confirm: MEKK3-MEK5 PB1 inhibition, single concentration confirmation | shares compounds with MEKK3 PB1 HTS | bead flow cytometry, Alexa488-MEK5 binding to MEKK3; stronger effect = lower value | actives 1.8% (n = 5,900) | AID 1894 | binding response (% of control), % at 10 µM;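 active = binding response below 72% of control, or above a set upper limit, though filed actives all read lower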;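 note: 100% = DMSO only wells and 0% = binding blocked by excess unlabeled MEK5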
* marks the source's active call; other numbers are inactive results; . = no result given; ! = a repeat was not active; [ ] = dose if it differs, or a comment. A selection: hits, their analogues and other compounds. The true share with any hit is near 2.6%.

SMILES	MEKK2 WT-MEK5	MEKK2mut PB1 HTS	Lipid droplet	MEKK3 PB1 HTS	MEKK2wt confirm	MEKK2mut-MEK5	MEKK3 confirm
C#CCOCCOCCOCCNc1nc(N2CCN(C(=O)[C@H](CCCCN)n3cc([C@@H](N)CO)nn3)CC2)nc(N2CCN(C(=O)[C@H](Cc3cc4ccccc4[nH]3)n3cc([C@@H](N)CC(C)C)nn3)CC2)n1	195.0*	67.0*	-8.6	111.0	125.0	14.0	104.0
O=C(Nc1ccccc1F)C1CCN(C(=O)NCc2ccccc2)CC1	104.0	5.0	0.3	100.0	.	.	.
CCC(C)NCCCOc1c(C)cc(C)cc1Br (stereo not drawn)	111.0	1.0	9.9	147.0*	109.0	4.0	103.0
Cc1ccc(OCC(O)Cn2c(=N)n(CCN3CCCCC3)c3ccccc32)cc1 (stereo not drawn)	145.0*	4.0	-38.6	105.0	130.0	10.0	102.0
O=C(CN(Cc1ccc(F)cc1)C(=O)CCC(=O)Nc1nccs1)NCc1ccc(F)cc1	105.0	5.0	-3.1	103.0	.	.	.
COc1ccc(C(=O)Cn2nc(CNc3ccc(Br)cc3)[n+]3c2CCCCC3)cc1	150.0*	5.0	-1.5	103.0	148.0	20.0	107.0
CCn1c(/C=N/Nc2ccc(C(=O)O)cc2)nc2ccccc21	107.0	0.0	-3.0	133.0*	99.0	-2.0	98.0
CCCCCCCCCCOC(=O)Cn1c(COc2cccc(C)c2)[n+](C)c2ccccc21	402.0*	112.0*	-80.0	123.0*	254.0*	90.0*	109.0
Cc1cc(N/N=C/c2ccccc2Br)nc2ccccc12	144.0*	22.0	-1.2	99.0	136.0	13.0	104.0
Cc1cc(C)c(C)c(S(=O)(=O)NCc2ccc(C(=O)N3CCOCC3)cc2)c1C	103.0	6.0	-2.7	101.0	.	.	.
CC1CCCCC1NC(=O)C1CCC(CNS(=O)(=O)c2cccc3cccnc23)CC1 (stereo not drawn)	100.0	3.0	-2.1	97.0	.	.	.
COc1cc(OC)c(CN2CCc3c([nH]c4ccccc34)C2)cc1Br	122.0	30.0*	-19.4	103.0	128.0	15.0	107.0
CN(C)CCCN(C(=O)c1ccc(S(=O)(=O)N(C)Cc2ccccc2)cc1)c1nc2c(F)cccc2s1	196.0*	40.0*	-7.6	110.0	176.0	34.0	108.0
O=C(Nc1ccncc1)C1CCC(CNS(=O)(=O)c2cccc3nsnc23)CC1 (stereo not drawn)	82.0	-10.0	0.7	85.0	.	.	.
CC(C)C(NS(=O)(=O)c1ccc2c(c1)Cc1cc(S(=O)(=O)NC(C(=O)O)C(C)C)ccc1-2)C(=O)O (stereo not drawn)	99.0	2.0	7.1	100.0	.	.	.
Cc1ccccc1NC(=O)COc1ccc(Br)cc1CNCCCO	98.0	-6.0	-22.7	95.0	.	.	.
O=c1o[nH]c(-c2ccccc2)c1C1=NCCCCC1	96.0	-3.0	.	73.0*[inhibitor]	101.0	-2.0	102.0
O=C(CCCCl)NC(=S)Nc1ccc(N2CCOCC2)cc1	88.0	-7.0	-0.4	90.0	.	.	.
OCCNCc1cc(Br)ccc1OCc1ccc(Cl)cc1Cl	145.0*	35.0*	-36.0	110.0	127.0	17.0	105.0
Cc1c(NC(=O)c2ccccc2F)c(=O)n(-c2ccccc2)n1C	41.0*[inhibitor]	-32.0	.	23.0*[inhibitor]	101.0	2.0	106.0
COC(=O)C1SCC2C(=O)N(Cc3ccc(Cl)c(Cl)c3)CC(=O)N21 (stereo not drawn)	100.0	2.0	7.5	99.0	.	.	.
COc1cccc2cc(C(=O)N(Cc3ccccc3)CC3CCCO3)c(=O)oc12 (stereo not drawn)	88.0	5.0	-2.7	124.0*	100.0	7.0	100.0
CCCN1C2CCCC1CC(NC(=S)Nc1ccc(OC)cc1)C2 (stereo not drawn)	105.0	4.0	-4.4	102.0	.	.	.
Cc1cccc(/C=N/N(CCO)C2=NS(=O)(=O)c3ccccc32)c1	117.0	1.0	-1.6	138.0*	107.0	11.0	103.0
COc1cc(CNCc2cccnc2)ccc1OCC(=O)NC(C)(C)C	92.0	-4.0	-14.2	91.0	.	.	.
CCN1C/C(=C/c2ccc(N3CCOCC3)cc2)C(=O)/C(=C/c2ccc(N3CCOCC3)cc2)C1	26.0*[inhibitor]	-23.0	3.0	93.0	80.0	-11.0	92.0
